Square brackets hold non-standard residues; d marks the D form. Peptide text beside a SMILES is read from it. pGlu = O=C1CC[C@@H](C(=O)O)N1; Pip = O=C(O)[C@@H]1CCCCN1; Thz = O=C(O)[C@@H]1CSCN1; Aze = O=C(O)[C@@H]1CCN1
Assays:
Format in all cases: protein assay
[1] = target: T1, Dopamine receptor (Bos taurus) (UniProt Q95136+P20288); assay: Compound was tested for enhancement of the binding of [3H]-ADTN to dopamine receptors at concentration of 10 nM
Procedure, shortened: (§1)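 Bovine caudate homogenized in 50 mM Tris-HCl pH 7.7, centrifuged twice at 40000g, resuspended in 50 mM Tris pH 7.1 with 0.1% ascorbate, 120 mM NaCl, 5 mM KCl, 2 mM CaCl2, 10 μM pargyline. 0.4-0.6 mg protein, 8 nM [3H]ADTN, peptide at 1, 10 or 100 nM; 10 min, 37 °C, triplicate; GF/B filtration, scintillation counting. Specific binding defined with 1 μM (d)-butaclamol; % enhancement over no-drug basal.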

[2] = target: T1, Dopamine receptor (Bos taurus); assay: Compound was tested for enhancement of the binding of [3H]ADTN to dopamine receptors at concentration of 1 nM; procedure, shortened: as §1
[3] = target: T1, Dopamine receptor (Bos taurus); assay: Compound was tested for enhancement of the binding of [3H]ADTN to dopamine receptors at concentration of 100 nM; procedure, shortened: as §1

| SMILES | Enhancement [1] [%] | Enhancement [2] [%] | Enhancement [3] [%] |
| --- | --- | --- | --- |
| CC(C)C[C@H](NC(=O)[C@@H]1C=CCN1)C(=O)NCC(N)=O | 40 | 12.4 | 55 |
| CC(C)C[C@H](NC(=O)[C@@H]1CCN1)C(=O)NCC(N)=O (H-[Aze]-Leu-Gly-NH2) | 40 | 19 | 42 |
| CC(C)C[C@H](NC(=O)[C@@H]1CSCN1)C(=O)NCC(N)=O (H-[Thz]-Leu-Gly-NH2) | 8.5 | 7 | 9.5 |

Now from value to molecule:

| Enhancement [1] [%] | Enhancement [2] [%] | Enhancement [3] [%] | SMILES |
| --- | --- | --- | --- |
| 38.7 | 17 | 58.7 | CC(C)C[C@H](NC(=O)[C@@H]1CCCCN1)C(=O)NCC(N)=O (H-[Pip]-Leu-Gly-NH2) |
| 25 | 18 | 33 | CC(C)C[C@H](NC(=O)[C@@H]1CCCN1)C(=O)NCC(N)=O (stereo in doubt; 2) |
| 28 | 16 | 46.2 | CC(C)C[C@H](NC(=O)[C@@H]1CCCN1)C(=O)NCC(N)=O (stereo in doubt; 1) |
| 26.5 | 13.5 | 36.4 | CC(C)C[C@H](NC(=O)[C@@H]1CCC(=O)N1)C(=O)NCC(N)=O ([pGlu]-Leu-Gly-NH2) |
| 13 | 9.5 | 14.4 | CC(C)C[C@H](NC(=O)[C@H]1C=CCN1)C(=O)NCC(N)=O |

Source: ChEMBL document CHEMBL1123255, “Synthesis of Pro-Leu-Gly-NH2 analogues modified at the prolyl residue and evaluation of their effects on the receptor binding activity of the central dopamine receptor agonist, ADTN” (J Med Chem, 1986)
